This is a sample that favours compounds with a hit; in the whole collection about 5% have one here.
Mdm2 MdmX PPI: disrupts the human Mdm2-MdmX interaction; SaOS-2 split-luciferase Mdm2/MdmX complementation, luminescence; inhibition, % at 8 µM; 330,000 tested, 3% active; AID 485346;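 active means inhibition of at least 50% at 8 µM in the primary screen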
Target sequence (O15151 whole entry, looked up): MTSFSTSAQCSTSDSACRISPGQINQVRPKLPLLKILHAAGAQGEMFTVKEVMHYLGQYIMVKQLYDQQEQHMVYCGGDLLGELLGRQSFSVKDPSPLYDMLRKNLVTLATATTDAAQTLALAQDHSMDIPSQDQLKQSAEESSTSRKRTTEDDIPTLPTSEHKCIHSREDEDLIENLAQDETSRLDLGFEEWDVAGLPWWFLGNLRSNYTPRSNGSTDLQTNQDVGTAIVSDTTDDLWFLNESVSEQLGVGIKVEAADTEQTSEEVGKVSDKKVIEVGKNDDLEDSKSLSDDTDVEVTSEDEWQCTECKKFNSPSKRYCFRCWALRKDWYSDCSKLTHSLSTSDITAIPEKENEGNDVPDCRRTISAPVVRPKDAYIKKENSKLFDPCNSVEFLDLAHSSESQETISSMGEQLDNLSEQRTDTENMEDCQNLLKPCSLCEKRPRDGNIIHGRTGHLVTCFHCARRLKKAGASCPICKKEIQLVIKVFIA
Target sequence (Q00987 whole entry, looked up): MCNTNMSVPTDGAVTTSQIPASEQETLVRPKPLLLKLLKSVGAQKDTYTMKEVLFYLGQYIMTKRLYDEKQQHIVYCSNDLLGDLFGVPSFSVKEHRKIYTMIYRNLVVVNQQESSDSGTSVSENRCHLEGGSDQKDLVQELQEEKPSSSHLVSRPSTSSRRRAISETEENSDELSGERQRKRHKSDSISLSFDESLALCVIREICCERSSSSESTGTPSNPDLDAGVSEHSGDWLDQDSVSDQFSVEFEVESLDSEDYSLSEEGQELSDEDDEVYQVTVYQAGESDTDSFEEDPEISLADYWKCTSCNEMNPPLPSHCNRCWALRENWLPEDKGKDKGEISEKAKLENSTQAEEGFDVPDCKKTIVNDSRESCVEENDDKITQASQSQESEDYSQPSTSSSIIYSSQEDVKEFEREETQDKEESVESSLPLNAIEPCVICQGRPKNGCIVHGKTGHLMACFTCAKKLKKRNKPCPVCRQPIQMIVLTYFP
Beta apoptosis: blocks beta cell apoptosis; 300,000 tested, 0.8% active; AID 435005; INS-1E cytokine-induced death, ATP luminescence, 48 h; percent of positive-control rescue, neutral wells zero; protection from apoptosis, % (no concentration beside the values);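 active means Every replicate reaches about 75%, or at least half do and their mean reaches it too, limit read from the data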;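 further: higher means more ATP so stronger rescue from cytokine killing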
XBP1 UPR activ: adaptive UPR (XBP1) activation | CHO-XBP1 luciferase reporter, IRE1-XBP1 UPR activation, luminescence; percent of tunicamycin response, DMSO as zero | activation, % at 20 µM | 330,000 tested, 0.33% active | AID 463104;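 active means versus positive control, 20 µM dose yields 30% or more activation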
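Assay system: CHO-XBP1 luciferase reporter cells; Schedule: 6 h treatment, 37 °C; Detection: glow luminescence from Steady-Glo reagent; Benchmarks: high control tunicamycin 10 µg/mL final, low control DMSO vehicle only.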
CSC inhib: blocks cancer stem cells; cancer stem cell-like cells viability, luminescence; inhibition, % at 7.5 µM; 300,000 tested, 1.1% active; AID 2717; in the data active means inhibition above about 75%; tested in HMLE shEcad cells
CHOP UPR activ: activators of apoptotic arm of unfolded protein response (CHOP); CHO-CHOP luciferase reporter, UPR activation, luminescence; percent of tunicamycin response over DMSO baseline; activation, % at 10 µM; 330,000 tested, 0.34% active; AID 449763;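 active means at 10 µM dose, activation of 40% or more, normalized to positive control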
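System: CHO CHOP reporter cells. Amount: 500 cells per well. Buffer or medium: F12 medium, 10% FBS. Compound dosing: one dose, 10 µM in 0.5% DMSO. Incubation: 6 h compound exposure at 37 °C after overnight seeding. Technique: Steady-Glo luciferase luminescence. Benchmarks: tunicamycin and DMSO controls.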
T cruzi repl: blocks replication of Trypanosoma cruzi; T. cruzi beta-gal in NIH3T3, luminescence, 90 h; inhibition, % (concentration not given with the values); 300,000 tested, 1.4% active; AID 1885;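 active means mean inhibition across valid replicates above about 55%, limit read from the data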;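 further: signal also drops with host cell toxicity which is not excluded here; higher percent means less beta-gal luminescence so fewer parasites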
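System: mouse NIH/3T3 fibroblasts infected with β-gal-expressing T. cruzi Tulahuen C4 / Input: NIH/3T3 cells, 5,000 per well / Buffer or medium: Low-serum DMEM with 2% FBS / Probe or stimulus: 5000 reporter trypomastigotes per well / Schedule: ≥90 h infection period, 3 h prior cell attachment / Measured by: GalScreen luminescence, 60 min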
Numbers stand for hits.

`Oc1cc(NCCc2cccnc2)cc2cccnc12` gave Mdm2 MdmX PPI inactive, Beta apoptosis inactive, XBP1 UPR activ inactive and CHOP UPR activ inactive.
Screening Cc1cccc(NC(=O)/C=C/c2ccc([N+](=O)[O-])s2)c1 returned Beta apoptosis 99, CSC inhib 107 and T cruzi repl 59.
Screening CC(=O)Nc1ccc(Nc2cc(C)nc3c(-c4ccccc4)c(C)nn23)cc1 returned Mdm2 MdmX PPI inactive, Beta apoptosis inactive, XBP1 UPR activ inactive, CSC inhib inactive, CHOP UPR activ inactive and T cruzi repl inactive.
For CCCCCCCCN1[C@@H](CC(=O)OCC)c2ccc(C(F)(F)F)cc2S1(=O)=O the results were Mdm2 MdmX PPI inactive, Beta apoptosis inactive, XBP1 UPR activ inactive, CSC inhib inactive, CHOP UPR activ inactive and T cruzi repl 61.
Screening O=S(=O)(c1ccc2nc(Nc3ccccc3)ccc2c1)N1CCCCC1 returned Mdm2 MdmX PPI inactive, Beta apoptosis 103, XBP1 UPR activ inactive, CSC inhib inactive, CHOP UPR activ inactive and T cruzi repl inactive.
For COc1ccccc1NS(=O)(=O)c1ccc(N/N=C(\C)C(C)C)c([N+](=O)[O-])c1 the results were Mdm2 MdmX PPI inactive, Beta apoptosis 77.7, XBP1 UPR activ inactive, CSC inhib inactive, CHOP UPR activ inactive and T cruzi repl inactive.
S=c1[nH]nc(C2CCCCC2)n1/N=C/c1ccncc1 was read as Mdm2 MdmX PPI inactive, Beta apoptosis inactive, XBP1 UPR activ inactive, CSC inhib inactive, CHOP UPR activ inactive and T cruzi repl inactive.
For CC(OC(=O)c1ccccc1NCCO)C(=O)NCC(=O)Nc1ccc(F)c(F)c1F (centres undefined) the results were Mdm2 MdmX PPI inactive, Beta apoptosis inactive, XBP1 UPR activ inactive, CSC inhib inactive, CHOP UPR activ inactive and T cruzi repl inactive.
For CCOc1ccc(OCCC(=O)Nc2ccc(F)cc2C)cc1 the results were Mdm2 MdmX PPI inactive, Beta apoptosis inactive, XBP1 UPR activ inactive, CSC inhib inactive, CHOP UPR activ inactive and T cruzi repl inactive.
For Cc1nn(Cc2ccc(C(=O)Nc3nccs3)cc2)c(C)c1Cl the results were Mdm2 MdmX PPI inactive, Beta apoptosis inactive, XBP1 UPR activ inactive, CSC inhib 83, CHOP UPR activ inactive and T cruzi repl inactive.
Screening Cc1cccc2cc(CN(Cc3ccc(F)cc3)Cc3nnnn3C3CCCC3)c(=O)[nH]c12 returned Mdm2 MdmX PPI inactive, Beta apoptosis inactive, XBP1 UPR activ inactive, CSC inhib inactive, CHOP UPR activ inactive and T cruzi repl 55.6.
COc1ccc(OC)c(-c2c3cc(O)c(=O)cc-3oc3cc(O)c(O)cc23)c1 was read as Beta apoptosis inactive and CSC inhib 95.4.
For CC(=O)Oc1c(Cl)cc(Cl)cc1/C=C/c1ccc2ccccc2n1 the results were Mdm2 MdmX PPI inactive, Beta apoptosis inactive, XBP1 UPR activ inactive, CSC inhib 109, CHOP UPR activ inactive and T cruzi repl inactive.
For Cc1ccc2c(CN3CCN(CCO)CC3)cc(=O)oc2c1C the results were Mdm2 MdmX PPI inactive, Beta apoptosis inactive, XBP1 UPR activ inactive, CSC inhib inactive, CHOP UPR activ inactive and T cruzi repl 54.9.
Screening CCOC(=O)N1CCC(N2CCCC(C(=O)c3cc(F)ccc3OC)C2)CC1 (centres undefined) returned Mdm2 MdmX PPI inactive, Beta apoptosis inactive, XBP1 UPR activ inactive, CSC inhib inactive, CHOP UPR activ inactive and T cruzi repl 59.
`CC(=O)c1c(C)[nH]c(C(=O)CSc2nnc(-c3cccs3)n2Cc2ccccc2)c1C` gave Mdm2 MdmX PPI inactive, Beta apoptosis inactive, XBP1 UPR activ inactive, CSC inhib inactive, CHOP UPR activ inactive and T cruzi repl inactive.
O=C(O)c1cc([N+](=O)[O-])ccc1Nc1ccccc1 was read as Mdm2 MdmX PPI inactive, Beta apoptosis inactive, XBP1 UPR activ inactive, CSC inhib inactive, CHOP UPR activ inactive and T cruzi repl inactive.
c1ccc(CN2CCN(Cc3c[nH]c4ccccc34)CC2)cc1 was read as Mdm2 MdmX PPI inactive, Beta apoptosis 87, XBP1 UPR activ inactive, CSC inhib inactive, CHOP UPR activ inactive and T cruzi repl 60.
`COc1ccc(-c2sc3ccccc3c2C#Cc2cncn2C)cc1` gave Mdm2 MdmX PPI inactive, Beta apoptosis inactive, XBP1 UPR activ inactive, CSC inhib 138 and CHOP UPR activ inactive.
CN1CCN(S(=O)(=O)c2cnccc2N2CCN(c3cccc(Cl)c3)CC2)CC1 was read as Mdm2 MdmX PPI inactive, Beta apoptosis inactive, XBP1 UPR activ inactive, CSC inhib inactive, CHOP UPR activ inactive and T cruzi repl 56.2.
Cc1onc(-c2ccccc2)c1C(=O)n1nnc2ccccc21 was read as Mdm2 MdmX PPI inactive, Beta apoptosis inactive, XBP1 UPR activ inactive, CSC inhib inactive, CHOP UPR activ inactive and T cruzi repl inactive.
`O=C(NNc1cccc(Cl)n1)c1ccc(Cl)cc1Cl` gave Mdm2 MdmX PPI inactive, Beta apoptosis inactive, XBP1 UPR activ inactive, CSC inhib inactive, CHOP UPR activ inactive and T cruzi repl inactive.
Cc1cc(O)c(Sc2ccc(Cl)cc2)c(=O)[nH]1 was read as Mdm2 MdmX PPI inactive, Beta apoptosis inactive, XBP1 UPR activ inactive, CSC inhib inactive, CHOP UPR activ inactive and T cruzi repl inactive.
`O=C(NNC(=O)C1[C@H]2CCCC[C@@H]12)Nc1cccc2ccccc12` (some centres undefined) gave Mdm2 MdmX PPI inactive, Beta apoptosis inactive, XBP1 UPR activ inactive, CSC inhib inactive, CHOP UPR activ inactive and T cruzi repl inactive.
`COc1ccc(NS(=O)(=O)c2ccc(OC)c(N(C)S(=O)(=O)c3ccc(Cl)cc3)c2)cc1` gave Mdm2 MdmX PPI inactive, Beta apoptosis 101, XBP1 UPR activ inactive, CSC inhib inactive, CHOP UPR activ inactive and T cruzi repl inactive.
For C[C@H](CO)N1C[C@H](C)[C@@H](CN(C)S(C)(=O)=O)Oc2ccc(N(C)C)cc2C1=O the results were Mdm2 MdmX PPI inactive, Beta apoptosis inactive, XBP1 UPR activ inactive, CSC inhib inactive and CHOP UPR activ inactive.
`Cc1c(CN2CCC(CO)(Cc3ccccc3)CC2)c2ccccc2n1C` gave Mdm2 MdmX PPI inactive, Beta apoptosis inactive, XBP1 UPR activ inactive, CSC inhib inactive, CHOP UPR activ inactive and T cruzi repl 57.4.
`COc1cc(CNc2ccc(CNc3ncn[nH]3)cc2)ccc1OCc1ccccc1` gave Mdm2 MdmX PPI inactive, Beta apoptosis inactive, XBP1 UPR activ inactive, CSC inhib 90, CHOP UPR activ inactive and T cruzi repl inactive.
For O=C(c1ccc([N+](=O)[O-])o1)N1CCc2ccccc2C1 the results were Mdm2 MdmX PPI inactive, Beta apoptosis inactive, XBP1 UPR activ inactive, CSC inhib inactive, CHOP UPR activ inactive and T cruzi repl 56.7.
`O=C(N=C1SC2CS(=O)(=O)CC2N1c1cc(Cl)ccc1Cl)C1CCCO1` (centres undefined) gave Mdm2 MdmX PPI inactive, Beta apoptosis inactive, XBP1 UPR activ inactive, CSC inhib inactive, CHOP UPR activ inactive and T cruzi repl inactive.

Source: PubChem (several laboratories)
